Laboratory results as given in ChEMBL document CHEMBL1153429, “Structure-based virtual screening of Src kinase inhibitors” (Bioorg Med Chem, 2009).
Values belong to the compound of their own block, whether it stands above or below them. The source made the active and inactive calls. No cut-off for these calls is given here.

Columns and labels:
[1] = molecular target: T1, Proto-oncogene tyrosine-protein kinase Src (Homo sapiens, UniProt P12931); assay: Inhibition of Src kinase at 10 uM
In short: (§1)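 Kinase reaction with ATP and specific substrate, incubated 1 h at room temperature with test compound (1% DMSO final). Protease solution then added, followed by stabilizer. Read-out by […] at 485/530 nm.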

MCF7 = assay: Antiproliferative activity against human MCF7 cells at < 10 uM after 72 hrs by SRB assay; format: functional, cell-based
In short: (§2)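 Cells seeded at 10,000–15,000 per well and held at 37 °C, 5% CO2. After 24 h compound added across a concentration range for 72 h. Cells then fixed with cold 10% TCA and stained with sulforhodamine B (0.4% in 1% acetic acid). Dye solubilized in 10 mM Tris base and absorbance read. GI50 from [(Ti−Tz)/(C−Tz)]×100 = 50. PC3 and SK-BR3 grown in RPMI 1640 with 10% FBS; A431 and MCF-7 in DMEM with 10% FBS.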

[2] = Cmax in Sprague-Dawley rat at 10 mg/kg, po; format: ADME, organism-based; design: dose 10 mg/kg, route oral; conditions: in vivo
In short: (§3)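 Single dose in Sprague–Dawley rats, iv or po. Rats fasted overnight before oral dosing and fed about 2 h after it; no fasting for iv. Approx. 0.3 mL blood drawn from the tail vein into heparin tubes at various times, then centrifuged to plasma and held at −80 °C. Compound measured by LCMS. t1/2 = 0.693/Ke; AUC by linear trapezoidal rule to 5 h plus extrapolation.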

[3] = AUC in Sprague-Dawley rat at 10 mg/kg, po; format: ADME, organism-based; design: dose 10 mg/kg, route oral; conditions: plasma; in short: as §3
[4] = Tmax in Sprague-Dawley rat at 10 mg/kg, po; format: ADME, organism-based; design: dose 10 mg/kg, route oral; conditions: in vivo; in short: as §3
[5] = molecular target: Ribosomal protein S6 kinase alpha-1 (Homo sapiens) (UniProt Q15418); assay: Inhibition of p90RSK phosphorylation in human PC3 cells at 0.1 uM by Western blot analysis; format: cell-based; conditions: PC-3, TDE = time-dependent effect
In short: (§4)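 PC3 or A431 cells grown 48 h in 6 cm dishes, then exposed to 0.1 µM compound for varying times. Lysed on ice in Tris pH 7.5/NaCl/EDTA/Triton X-100/DTT/PMSF/glycerol with protease inhibitors, then spun. Protein measured by dye-binding assay. Run on 10% SDS-PAGE, blotted to PVDF, blocked 1 h in 5% milk, and probed for phospho and total ERK and p90RSK.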

[6] = Tmax in Sprague-Dawley rat at 5 mg/kg, iv; format: ADME, organism-based; design: dose 5 mg/kg, route intravenous; conditions: in vivo; in short: as §3
[7] = Half life in Sprague-Dawley rat at 5 mg/kg, iv; format: ADME, organism-based; design: dose 5 mg/kg, route intravenous; conditions: in vivo; in short: as §3
[8] = Cmax in Sprague-Dawley rat at 5 mg/kg, iv; format: ADME, organism-based; design: dose 5 mg/kg, route intravenous; conditions: in vivo; in short: as §3
[9] = molecular target: Ribosomal protein S6 kinase alpha-1 (Homo sapiens) (UniProt Q15418); assay: Inhibition of p90RSK phosphorylation in human PC3 cells at 0.1 uM after 6 hrs by Western blot analysis; format: cell-based; conditions: PC-3; in short: as §4
A-431 [10] = assay: Antiproliferative activity against human A431 cells after 72 hrs by SRB assay; format: functional, cell-based; in short: as §2
[11] = molecular target: Epidermal growth factor receptor (Homo sapiens, UniProt P00533)
[12] = AUC in Sprague-Dawley rat at 5 mg/kg, iv; format: ADME, organism-based; design: dose 5 mg/kg, route intravenous; conditions: plasma; in short: as §3
SK-BR-3 = assay: Antiproliferative activity against human SKBR3 cells expressing HER2 at < 10 uM after 72 hrs by SRB assay; format: functional, cell-based; in short: as §2
[13] = molecular target: Ribosomal protein S6 kinase alpha-1 (Homo sapiens) (UniProt Q15418); assay: Inhibition of p90RSK phosphorylation in human A431 cells at 0.1 uM by Western blot analysis; format: cell-based; conditions: A-431, TDE = time-dependent effect; in short: as §4
PC-3 [14] = assay: Inhibition of ERK phosphorylation in human PC3 cells at 0.1 uM by Western blot analysis; format: cell-based; conditions: TDE = time-dependent effect; in short: as §4
PC-3 [15] = assay: Inhibition of ERK phosphorylation in human PC3 cells at 0.1 uM after 6 hrs by Western blot analysis; format: cell-based; in short: as §4
Rattus norvegicus = assay: Cmax in Sprague-Dawley rat plasma at 10 mg/kg, iv and po; format: ADME, organism-based; design: dose 10 mg/kg, route oral; conditions: in vivo
A-431 [16] = assay: Inhibition of ERK phosphorylation in human A431 cells at 0.1 uM by Western blot analysis; format: cell-based; conditions: TDE = time-dependent effect; in short: as §4
A-431 [17] = assay: Inhibition of ERK phosphorylation in human A431 cells at 0.1 uM after 6 hrs by Western blot analysis; format: cell-based; in short: as §4
[18] = Oral bioavailability in Sprague-Dawley rat at 10 mg/kg, po; format: ADME, organism-based; conditions: in vivo; in short: as §3
[19] = molecular target: Ribosomal protein S6 kinase alpha-1 (Homo sapiens) (UniProt Q15418); assay: Inhibition of p90RSK phosphorylation in human A431 cells at 0.1 uM after 6 hrs by Western blot analysis; format: cell-based; conditions: A-431; in short: as §4
[20] = Tmax in Sprague-Dawley rat plasma at 10 mg/kg, iv and po; format: ADME, organism-based; design: dose 10 mg/kg, route oral
[21] = molecular target: T1, Proto-oncogene tyrosine-protein kinase Src
[22] = molecular target: Vascular endothelial growth factor receptor 2 (Homo sapiens) (UniProt P35968); assay: Inhibition of VEGFR2 at 10 uM; in short: as §1
[23] = Half life in Sprague-Dawley rat at 10 mg/kg, po; format: ADME, organism-based; design: dose 10 mg/kg, route oral; conditions: in vivo; in short: as §3
PC-3 [24] = assay: Antiproliferative activity against human PC3 cells after 72 hrs by SRB assay; format: functional, cell-based; in short: as §2
A-431 [25] = assay: Inhibition of EGF-stimulated tyrosine phosphorylation in human A431 cells

Sequence of Ribosomal protein S6 kinase alpha-1 (Homo sapiens) (Q15418 whole entry): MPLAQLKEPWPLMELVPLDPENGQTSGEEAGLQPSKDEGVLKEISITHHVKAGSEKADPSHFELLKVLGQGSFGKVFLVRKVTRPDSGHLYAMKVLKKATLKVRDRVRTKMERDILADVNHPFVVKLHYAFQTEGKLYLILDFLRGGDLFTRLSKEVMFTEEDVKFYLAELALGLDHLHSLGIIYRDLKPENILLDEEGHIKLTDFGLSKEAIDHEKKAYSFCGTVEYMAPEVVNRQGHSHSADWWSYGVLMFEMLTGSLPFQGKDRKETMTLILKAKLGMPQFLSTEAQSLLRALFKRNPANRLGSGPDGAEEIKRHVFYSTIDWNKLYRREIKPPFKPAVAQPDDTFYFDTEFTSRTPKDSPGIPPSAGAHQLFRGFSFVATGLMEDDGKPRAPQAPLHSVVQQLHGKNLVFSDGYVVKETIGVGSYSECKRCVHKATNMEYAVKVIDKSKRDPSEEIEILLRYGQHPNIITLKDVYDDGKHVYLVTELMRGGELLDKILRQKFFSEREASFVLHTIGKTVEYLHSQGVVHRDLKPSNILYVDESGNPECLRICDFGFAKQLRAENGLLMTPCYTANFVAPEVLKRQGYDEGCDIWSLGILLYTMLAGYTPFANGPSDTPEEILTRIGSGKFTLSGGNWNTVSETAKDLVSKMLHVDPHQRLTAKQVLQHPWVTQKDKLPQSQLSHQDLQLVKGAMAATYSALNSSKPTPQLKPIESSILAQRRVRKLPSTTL
T1 sequence (P12931 2-536 limits assumed): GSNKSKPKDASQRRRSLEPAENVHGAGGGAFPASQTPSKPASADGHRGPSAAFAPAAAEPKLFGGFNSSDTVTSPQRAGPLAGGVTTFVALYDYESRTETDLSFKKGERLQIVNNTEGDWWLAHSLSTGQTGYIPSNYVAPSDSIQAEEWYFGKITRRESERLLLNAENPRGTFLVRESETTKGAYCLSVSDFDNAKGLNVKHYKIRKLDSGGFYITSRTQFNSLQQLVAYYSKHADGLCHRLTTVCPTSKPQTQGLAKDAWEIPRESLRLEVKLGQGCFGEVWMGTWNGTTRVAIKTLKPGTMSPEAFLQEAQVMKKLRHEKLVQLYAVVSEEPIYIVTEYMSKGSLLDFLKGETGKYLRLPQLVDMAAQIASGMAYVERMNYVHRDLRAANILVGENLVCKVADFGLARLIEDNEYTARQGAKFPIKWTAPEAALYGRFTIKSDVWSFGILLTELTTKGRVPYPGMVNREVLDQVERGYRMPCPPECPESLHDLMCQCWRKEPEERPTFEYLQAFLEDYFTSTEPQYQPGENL
Sequence of Epidermal growth factor receptor (P00533 whole entry): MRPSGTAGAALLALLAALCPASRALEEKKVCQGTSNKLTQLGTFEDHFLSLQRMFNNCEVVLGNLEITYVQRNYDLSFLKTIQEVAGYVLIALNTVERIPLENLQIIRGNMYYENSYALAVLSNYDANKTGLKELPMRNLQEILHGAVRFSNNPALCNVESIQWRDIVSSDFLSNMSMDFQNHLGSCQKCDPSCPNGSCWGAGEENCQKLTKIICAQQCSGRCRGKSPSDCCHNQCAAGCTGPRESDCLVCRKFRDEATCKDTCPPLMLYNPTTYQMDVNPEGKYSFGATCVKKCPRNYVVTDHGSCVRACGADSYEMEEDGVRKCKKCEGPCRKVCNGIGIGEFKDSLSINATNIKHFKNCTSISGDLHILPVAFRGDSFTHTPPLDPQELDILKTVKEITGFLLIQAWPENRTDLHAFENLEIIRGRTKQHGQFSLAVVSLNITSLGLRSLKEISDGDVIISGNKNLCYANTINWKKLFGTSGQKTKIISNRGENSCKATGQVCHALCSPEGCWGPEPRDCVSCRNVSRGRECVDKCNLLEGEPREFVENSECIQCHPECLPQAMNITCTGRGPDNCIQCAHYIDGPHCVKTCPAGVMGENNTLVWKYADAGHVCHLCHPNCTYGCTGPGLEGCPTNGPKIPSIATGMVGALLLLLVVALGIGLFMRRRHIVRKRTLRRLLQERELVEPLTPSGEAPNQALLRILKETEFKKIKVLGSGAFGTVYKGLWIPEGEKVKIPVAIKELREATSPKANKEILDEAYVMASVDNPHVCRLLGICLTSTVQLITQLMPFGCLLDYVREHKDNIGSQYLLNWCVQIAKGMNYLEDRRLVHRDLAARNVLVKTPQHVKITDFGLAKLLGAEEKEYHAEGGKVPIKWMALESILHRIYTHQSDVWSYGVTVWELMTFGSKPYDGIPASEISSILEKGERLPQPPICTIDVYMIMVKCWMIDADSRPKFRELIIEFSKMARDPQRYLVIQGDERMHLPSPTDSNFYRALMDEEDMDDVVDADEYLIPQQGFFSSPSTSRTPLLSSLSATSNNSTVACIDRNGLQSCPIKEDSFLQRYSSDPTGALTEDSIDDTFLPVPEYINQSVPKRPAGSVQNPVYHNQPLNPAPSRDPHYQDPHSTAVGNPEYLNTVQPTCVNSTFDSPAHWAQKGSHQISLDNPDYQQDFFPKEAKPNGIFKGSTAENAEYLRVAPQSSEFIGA
Sequence of Vascular endothelial growth factor receptor 2 (Homo sapiens) (P35968 whole entry): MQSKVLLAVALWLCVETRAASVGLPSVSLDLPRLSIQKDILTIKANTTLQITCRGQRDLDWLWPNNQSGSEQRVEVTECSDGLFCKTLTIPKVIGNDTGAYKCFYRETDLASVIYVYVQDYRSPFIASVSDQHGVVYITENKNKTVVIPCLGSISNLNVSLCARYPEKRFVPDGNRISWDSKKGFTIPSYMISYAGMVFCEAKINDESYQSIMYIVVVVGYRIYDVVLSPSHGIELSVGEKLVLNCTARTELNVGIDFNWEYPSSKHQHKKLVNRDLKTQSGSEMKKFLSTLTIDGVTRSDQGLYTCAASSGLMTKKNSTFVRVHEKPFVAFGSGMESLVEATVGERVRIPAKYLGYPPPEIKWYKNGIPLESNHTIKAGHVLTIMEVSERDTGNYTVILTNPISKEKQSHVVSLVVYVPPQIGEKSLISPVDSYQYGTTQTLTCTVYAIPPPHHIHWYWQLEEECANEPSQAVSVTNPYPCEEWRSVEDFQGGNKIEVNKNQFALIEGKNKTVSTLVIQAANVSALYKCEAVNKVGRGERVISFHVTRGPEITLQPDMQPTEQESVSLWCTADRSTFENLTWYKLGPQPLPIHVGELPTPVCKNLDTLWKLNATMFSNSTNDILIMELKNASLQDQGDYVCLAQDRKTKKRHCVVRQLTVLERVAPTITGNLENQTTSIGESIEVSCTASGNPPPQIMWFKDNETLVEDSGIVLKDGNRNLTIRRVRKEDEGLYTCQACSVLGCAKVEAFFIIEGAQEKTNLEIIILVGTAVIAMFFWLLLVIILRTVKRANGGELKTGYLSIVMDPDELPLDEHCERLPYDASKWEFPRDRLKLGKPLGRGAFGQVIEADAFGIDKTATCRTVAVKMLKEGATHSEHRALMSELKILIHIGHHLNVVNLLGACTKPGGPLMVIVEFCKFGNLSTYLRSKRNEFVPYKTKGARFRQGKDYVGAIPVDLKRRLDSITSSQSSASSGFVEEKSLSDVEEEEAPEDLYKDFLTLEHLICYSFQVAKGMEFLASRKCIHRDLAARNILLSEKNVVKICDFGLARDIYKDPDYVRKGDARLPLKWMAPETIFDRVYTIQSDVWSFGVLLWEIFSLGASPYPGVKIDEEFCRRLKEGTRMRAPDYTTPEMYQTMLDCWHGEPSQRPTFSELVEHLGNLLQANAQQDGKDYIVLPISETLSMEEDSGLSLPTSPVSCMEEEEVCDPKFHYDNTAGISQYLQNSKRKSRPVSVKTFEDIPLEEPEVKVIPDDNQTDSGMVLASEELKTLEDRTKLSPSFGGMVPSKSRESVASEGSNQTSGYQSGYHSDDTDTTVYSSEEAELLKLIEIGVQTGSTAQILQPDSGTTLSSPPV

SMILES: COCCOc1cc2ncnc(Nc3c(Cl)ccc4c3OCO4)c2cc1NC(=O)[C@@H]1CCCN1
Activity (MCF7): inactive
Cmax [2]: 120 nM
AUC [3]: 1240 ng·h/mL
Tmax [4]: 4 h
Activity [5]: tde
Tmax [6]: 4.8 min
half-life [7]: 6.1 h
Cmax [8]: 2010 nM
Activity [9]: Active
Activity (A-431 [10]): Dose-dependent effect
IC50 [11]: 7130 nM
AUC [12]: 2400 ng·h/mL
Activity (SK-BR-3): inactive
Activity [13]: tde
Activity (PC-3 [14]): tde
Activity (PC-3 [15]): Active
Cmax (Rattus norvegicus): 400 nM
Activity (A-431 [16]): tde
Activity (A-431 [17]): Active
bioavailability [18]: 20.4%
Activity [19]: Active
Tmax [20]: 1 h
IC50 [21]: 89 nM
Activity [22]: inactive
half-life [23]: 5.4 h
Activity (PC-3 [24]): Dose-dependent effect
IC50 (A-431 [25]): 780 nM

SMILES: C=CC(=O)Nc1cc2c(Nc3cc(OC)c(Cl)cc3OC)ncnc2cc1OCC1CCN(C)CC1
Activity [1]: Active

SMILES: COCCOc1cc2ncnc(Nc3ccc(F)c(Cl)c3)c2cc1NC(=O)[C@@H]1CCCN1
Activity [1]: Active
IC50 [21]: 300 nM

The remaining lines, values ahead:

Activity [1]: Active
SMILES: CN(C)CCC(=O)Nc1cc2c(Nc3ccc(F)c(Cl)c3)ncnc2cc1OCCCN1CCOCC1

Activity [1]: Active
SMILES: CCN1CCN(Cc2ccc(-c3cc4c(N[C@@H](C)c5ccccc5)ncnc4[nH]3)cc2)CC1
